High-throughput results as filed in PubChem.
MC4R barr agon: human MC4R agonism via beta-arrestin. P32245. U2OS MC4R beta-arrestin complementation, luminescence; percent of melanotan II response, DMSO zero. activation, % at 8.9 µM. actives 0.98% (n = 360,000). AID 540308;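 active = activation above a per-plate cutoff, the mean activation of sample wells on that plate plus 3 SD, cut at about 8% in these data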
Target sequence (P32245 whole entry, looked up): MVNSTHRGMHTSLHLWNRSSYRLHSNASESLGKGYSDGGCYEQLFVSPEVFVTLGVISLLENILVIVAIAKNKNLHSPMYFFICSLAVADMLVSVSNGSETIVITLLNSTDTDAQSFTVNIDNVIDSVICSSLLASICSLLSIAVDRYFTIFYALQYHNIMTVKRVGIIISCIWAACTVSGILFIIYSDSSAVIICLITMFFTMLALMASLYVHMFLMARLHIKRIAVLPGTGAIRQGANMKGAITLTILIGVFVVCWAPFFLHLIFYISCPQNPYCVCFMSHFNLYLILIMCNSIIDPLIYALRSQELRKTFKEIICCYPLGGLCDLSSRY
m5-HT2A agonist: mouse HTR2A agonism via beta-arrestin recruitment; CHO-K1 mHTR2A beta-arrestin complementation, luminescence; percent of 30 µM serotonin response; activation, % at 7.6 µM; actives 0.66% (n = 360,000); P35363;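 active = activation above a run cutoff, the mean activation of all tested compounds plus 3 SD, cut at about 14% in these data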;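 also: 0% = plate median of compound wells and 100% = 30 µM serotonin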
beta cell repl: inducers of beta-cell replication in MIN6 cells | MIN6 cells proliferation, ATPlite luminescence, 48 h; cells starved in 0.2% serum; 100% = growth in 10% serum | proliferation, % at 10 µM | actives 0.29% (n = 330,000);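 active = compounds whose signal lies at least 3.5 SD above the mean of all wells on their plate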;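 also: 0% = DMSO-treated cells in low-serum medium and 100% = 10% serum control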
ANO1 activ: mouse TMEM16A channel activation, primary screen; Q8BHY3; HEK293 TMEM16A/YFP-H148Q/I152L, iodide quench fluorescence; hits give low values; B-score at 10 µM; actives 0.3% (n = 340,000);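 active = fluorescence-ratio B-score plate-corrected deviation score at least 3 library SD below zero, with starting fluorescence score within 5 deviations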;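 also: channel opened by trigger with iodide after compound preincubation; score built on the fluorescence ratio of max minus min over baseline; more negative score means more quench and so TMEM16A activation or potentiation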
MC4R antagonist: antagonists of human melanocortin 4 receptor (MC4R). P32245. MC4R-expressing cells, MTII-stimulated cAMP, LANCE TR-FRET. inhibition, % at 6.5 µM. actives 0.48% (n = 360,000). AID 540295;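 active = inhibition above its plate's cutoff, the mean of tested wells on that plate plus 3 SD, cut at about 29% in these data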;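 also: 0% = Melanotan II alone and 100% = Melanotan II plus saturating MCL0020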
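Assay system: human MC4R-expressing U2OS cells; reagent: Melanotan II stimulation of cells; dosing: 6.5 µM single dose; timing: compound 30 min, challenge 1 h, detection 1 h; signal: TR-FRET cAMP assay; replicates: one well per compound, no replicates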
ANO1 block: mouse TMEM16A channel inhibition, primary screen | normalized B-score (activity score, 25-100; higher = stronger inhibition) at 10 µM | AID 588511 | HEK293 TMEM16A/YFP iodide influx fluorescence, ionomycin | actives 1.2% (n = 310,000);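 active = ratio plate-corrected score three or more library SD toward inhibition, starting fluorescence score within five deviations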;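 also: score derived from kinetic fluorescence span divided by baseline fluorescence per well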
The depositor's hits bear a star; i = inactive; / = not tested or not shown. Sampled rows, rich in hits. Any-hit rate of the full collection: about 3.4%.

SMILES	MC4R barr agon	m5-HT2A agonist	beta cell repl	ANO1 activ	MC4R antagonist	ANO1 block
Clc1ccc(-c2ccnc(Oc3cc(Cl)ccc3Cl)n2)cc1	6	0	-5	i	-1	25*
O=C(NCC1OCCc2ccccc21)c1ccc(NC(=O)c2cccc(Br)c2)cc1 (stereo unspecified)	9.5*	-4	0	i	16	i
Cc1ccc(NC(=O)C(NC2CCCc3ccccc32)c2ccccc2)c([N+](=O)[O-])c1 (stereo unspecified)	-2	-4	-6	-5.8*	11	i
O=C(CN(Cc1ccccc1Cl)S(=O)(=O)c1ccc(Cl)cc1)N/N=C/c1ccc(C(=O)O)cc1	2	2	-3	i	-5	i
CN(C(=O)c1cccc(NC(=O)Cc2ccc(NC(=O)C3CCCN(C(=O)CCc4ccccc4)C3)cc2)c1)C1CCCCC1 (stereo unspecified)	0	-2	/	/	3	/
Nc1nonc1-n1nnc(C(=O)N/N=C/c2ccccc2)c1CSc1ccc(Cl)cc1	9.1*	2	1	i	1	i
O=[N+]([O-])c1ccc(OCc2nnc(-c3ccccc3)o2)cc1	-2	-3	2	i	10	100*
Cc1ccnc(NS(=O)(=O)c2ccc(NS(=O)(=O)c3cc(Cl)ccc3Cl)cc2)n1	-1	1	1	-29*	0	i
C#CCn1cc2c(c1-c1ccccc1)c(=O)n(C)c(=O)n2C	-1	1	/	/	-15	/
O=C(CSc1nnnn1C1CC2CCC1C2)Nc1ccnc2ccccc12 (stereo unspecified)	-2	-1	-4	i	-3	100*
CN(Cc1ccccc1)C(=O)C1CCN(S(=O)(=O)c2ccc3nc4c(c(C(=O)O)c3c2)CCCC4)CC1	-1	7	-5	i	4	i
NC(=O)c1ccc(NC(=O)CCN2C(=O)c3ccccc3C2=O)cc1	-1	-2	-3	i	16	i
CC(=O)Nc1ccc(NC(=O)C(C)OC(=O)c2c(NC(C)=O)sc(C)c2C)cc1 (stereo unspecified)	-2	5	-1	i	0	/
CC(=O)c1cccc(OC(=O)C2=CC=CN3CCS(=O)(=O)N=C23)c1	0	-4	5	i	4	/
O=C(CCc1ccc(S(=O)(=O)N2CCOCC2)cc1)Nc1nc(COc2ccccc2)cs1	2	0	-4	i	2	25*
Oc1ccc(/C=N/Nc2nc(-c3ccc(Cl)cc3)cc(C(F)(F)F)n2)cc1	14*	-4	-6	i	6	i
O=S(=O)(c1ccc(S(=O)(=O)N(Cc2ccco2)Cc2ccccc2Cl)cc1)N1CCCC1	1	-4	-2	-12*	-11	i
C=C(CN(C)C)C(=O)c1cc(C)ccc1C	-4	-5	/	i	47*	/
CC(=O)NCCNc1nc2cc(-c3cccc(Cl)c3)sc2c(=O)n1C	0	-2	/	/	1	/
Clc1ccc(OCCCNCc2ccccc2)c(Br)c1	0	-1	-7	i	1	i
CCCN(CC(=O)Nc1ccccc1C)C(=O)c1ccc(N2CCCC2)c([N+](=O)[O-])c1	-3	2	-4	i	10	i
COc1ccc(C2(C(=O)Nc3ccc(S(N)(=O)=O)cc3)CCCC2)cc1	0	1	0	-5.1*	-2	i
CC(=O)OCC(=O)Nc1ccc(N=Nc2ccccc2)cc1	-2	-3	0	i	-5	i
CN1CCN(CC(O)COc2ccccc2)CC1 (stereo unspecified)	2	2	-2	i	15	i
O=C(CNC(=O)c1ccc(Cl)cc1)OCn1nnc2ccccc2c1=O	-1	2	5	i	14	/
SMILES	MC4R barr agon	m5-HT2A agonist	beta cell repl	ANO1 activ	MC4R antagonist	ANO1 block
CC(C)(C)[C@@H]1COC(=O)[C@H](Cc2ccc(F)cc2)C/C=C\C[C@@H](CC(=O)NCCO)C(=O)N1	-1	1	4	i	8	/
CCOc1c(O)ccc(C2NC(=O)N(C)C(C)=C2C(=O)OC)c1[N+](=O)[O-] (stereo unspecified)	1	3	-1	i	8	i
CC(C)[C@H](NC(=O)OCc1ccccc1)C(=O)OCC(=O)N1CCCCC1	-1	-6	/	i	10	/
O=C(NNC(=S)Nc1cccc(C(F)(F)F)c1)c1ccccc1Cl	-1	-3	-4	i	-1	25*
CSc1ccc(CN2CCC(C)(Oc3ccc(-n4ccnc4)cc3)C2)cc1 (stereo unspecified)	-2	-5	/	/	2	/
Cc1nn(C)c(C(=O)NC2C3CC4CC(C3)CC2C4)c1Cl (stereo unspecified)	-1	2	7.7*	i	-1	i
CN1OC[C@@H]2CN(C(=O)CCc3ccccc3)[C@H](c3ccc(N4CCCCC4)cc3)C[C@@H]21	/	-10	/	/	/	/
O=C1C(C=NCc2ccccn2)=C(O)c2ccccc21	1	5	-3	i	-3	25*
Cc1ccc(C)c(OCC(=O)NCC2COc3ccccc3O2)c1 (stereo unspecified)	-2	5	-1	i	1	/
Cc1ccc(NC(=O)CN(C)CC(=O)Nc2cccc(F)c2)cc1S(=O)(=O)N1CCCCCC1	-3	-3	-6	i	6	25*
Cc1ccc(Cn2ccsc2=NC(=O)CCl)cc1	15*	-4	-5	i	9	i
Cc1ccc(C(=O)Nc2cccc(C(=O)NCc3ccccc3)c2)o1	-1	-2	2	i	16	i
Cn1nc(-c2ccccc2)cc1NC(=O)c1ccc(Cl)cc1	-2	11	-3	i	3	i
Cc1ccc(S(=O)(=O)N2CCN(C(=O)COC(=O)CCOc3ccc(C(C)(C)C)cc3)CC2)cc1	-1	-6	-7	i	15	i
CC1CCN(S(=O)(=O)c2ccc3c(c2)N(C)C(=O)CC(=O)N3C)CC1	1	-1	-2	i	17	i
O=C(Nc1cnn(Cc2ccc(F)cc2)c1)c1cc2nc(-c3ccco3)cc(C(F)(F)F)n2n1	9.2*	0	0	i	4	i
CCc1ccccc1NC(=O)CCS(=O)(=O)c1ccc(C)cc1	-1	-1	1	i	6	i
CCOC(=O)c1c(C)n(OCc2ccccc2)c2ccc3nonc3c12	8.8*	2	0	i	1	i
O=C(Nc1ccccn1)c1cccnc1	-1	1	-1	i	-3	i
Cc1ncsc1CCOC(=O)C12CC3CC(CC(C3)C1)C2	4	16*	-3	i	7	i
Cc1ccc2nc(NC(=O)C3CCCN(S(=O)(=O)c4cccc5nonc45)C3)sc2c1 (stereo unspecified)	/	/	-3	/	/	i
